Data: ChEMBL document CHEMBL4342485, “Discovery of Potent Benzolactam IRAK4 Inhibitors with Robust in Vivo Activity” (ACS Med Chem Lett, 2020)
Calls of active or inactive are those of the source. The rule behind the calls is not given here.

What was measured:
[1] = tested on: Mus musculus; assay: In vivo inhibition of IRAK4 in R848-induced C57BL/6 mouse assessed as IFN alpha levels at 1.2 mg/kg, po administered as nanosuspension at 1 hr prior to R848 challenge and measured after 1 hr by ELISA relative to control; format: functional; design: scale not given: the % may be the effect or the level left
In short: (§1)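 C57 black 6 mice were given vehicle or compound as a nanosuspension in MCT (0.5% methyl-cellulose/0.2% tween-80) across a dose range, 1 h before TLR7/8 agonist R848 (resiquimod) stimulation. Blood was drawn 1 h after R848, which is 2 h after compound. Plasma IFNα was measured by ELISA against vehicle-treated, R848-stimulated animals. Plasma drug levels were taken at the same time.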

[2] = Oral bioavailability in rat at 1 mg/kg; format: ADME, organism-based; conditions: in vivo
[3] = Volume of distribution at steady state in rat at 1 mg/kg, iv or po; format: ADME, organism-based; conditions: in vivo, read-out: Vdss
[4] = Half life in mouse at 1 mg/kg, iv or po; format: ADME, organism-based; conditions: in vivo
[5] = Oral bioavailability in cynomolgus monkey at 1 mg/kg; format: ADME, organism-based, Macaca fascicularis; conditions: in vivo
[6] = tested on: Mus musculus; assay: In vivo inhibition of IRAK4 in R848-induced po dosed C57BL/6 mouse assessed as inhibition of IFN alpha secretion administered as nanosuspension at 1 hr prior to R848 challenge and measured after 1 hr by ELISA; format: functional, organism-based
In short: (§2)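 C57 black 6 mice dosed with vehicle or nanosuspension in 0.5% methyl-cellulose/0.2% tween-80 across a dose range 1 h before stimulation with TLR7/8 agonist R848; blood sampled 1 h after R848 (2 h post-dose). Plasma IFNα, IL-6 and TNFα measured, IFNα by ELISA; compound plasma levels also determined.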

[7] = Clearance in dog plasma at 1 mg/kg, iv or po; format: ADME, organism-based, Canis lupus familiaris
[8] = tested on: Mus musculus; assay: In vivo inhibition of IRAK4 in R848-induced po dosed C57BL/6 mouse assessed as inhibition of TNFalpha secretion administered as nanosuspension at 1 hr prior to R848 challenge and measured after 1 hr by ELISA; format: functional, organism-based; in short: as §2
[9] = AUC (infinity) in dog at 1 mg/kg, iv or po; format: ADME, organism-based, Canis lupus familiaris; conditions: in vivo
In short: (§3)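 Separate intravenous and oral PK studies, each dosed at 1 mg/kg. Plasma AUC was extrapolated to infinity and reported in µM*h. Half-life and oral bioavailability were derived from the same studies.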

[10] = tested on: Mus musculus; assay: In vivo inhibition of IRAK4 in R848-induced C57BL/6 mouse assessed as inhibition of TNF alpha secretion at 3 mg/kg, po administered as nanosuspension at 1 hr prior to R848 challenge and measured after 1 hr by ELISA; format: functional, organism-based; in short: as §2
[11] = Volume of distribution at steady state in mouse at 1 mg/kg, iv or po; format: ADME, organism-based; conditions: in vivo, read-out: Vdss
[12] = Half life in dog at 1 mg/kg, iv or po; format: ADME, organism-based, Canis lupus familiaris; conditions: in vivo
[13] = AUC (infinity) in cynomolgus monkey at 1 mg/kg, iv or po; format: ADME, organism-based, Macaca fascicularis; conditions: in vivo; in short: as §3
[14] = tested on: Mus musculus; assay: In vivo inhibition of IRAK4 in R848-induced po dosed C57BL/6 mouse assessed as inhibition of IL-6 secretion administered as nanosuspension at 1 hr prior to R848 challenge and measured after 1 hr by ELISA; format: functional, organism-based; in short: as §2
[15] = Clearance in mouse plasma at 1 mg/kg, iv or po; format: ADME, organism-based
[16] = Protein binding in rat plasma at 5 uM incubated for 6 hrs by red equilibrium dialysis based LC-MS/MS analysis; format: ADME, cell-free; conditions: read-out: PPB (converted)
[17] = Apparent permeability across apical to basolateral side in dog MDCKI cells at 10 uM measured after 60 to 180 mins by lucifer yellow dye based LC-MS/MS analysis; format: ADME, cell-based, Canis lupus familiaris; conditions: MDCK
In short: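 Apical-to-basolateral permeability measured in Madin–Darby canine kidney (MDCK) cell monolayers; reported in ×10–6 cm/s.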

[18] = Oral bioavailability in dog at 1 mg/kg; format: ADME, organism-based, Canis lupus familiaris; conditions: in vivo
[19] = Volume of distribution at steady state in dog at 1 mg/kg, iv or po; format: ADME, organism-based, Canis lupus familiaris; conditions: in vivo, read-out: Vdss
[20] = AUC (infinity) in mouse at 1 mg/kg, iv or po; format: ADME, organism-based; conditions: in vivo
[21] = Oral bioavailability in mouse at 1 mg/kg; format: ADME, organism-based; conditions: in vivo
[22] = Clearance in cynomolgus monkey plasma at 1 mg/kg, iv or po; format: ADME, organism-based, Macaca fascicularis
[23] = AUC (infinity) in rat at 1 mg/kg, iv or po; format: ADME, organism-based; conditions: in vivo; in short: as §3
[24] = biological target: T1, Interleukin-1 receptor-associated kinase 4 (Homo sapiens, UniProt Q9NWZ3); assay: Inhibition of recombinant full-length N-terminal His6-tagged human IRAK4 expressed in baculovirus expression system using H-KKARFSRFAGSSPSQSSMVAR peptide as substrate after 90 mins by fluorescence polarisation assay
T1 sequence (Q9NWZ3 whole entry): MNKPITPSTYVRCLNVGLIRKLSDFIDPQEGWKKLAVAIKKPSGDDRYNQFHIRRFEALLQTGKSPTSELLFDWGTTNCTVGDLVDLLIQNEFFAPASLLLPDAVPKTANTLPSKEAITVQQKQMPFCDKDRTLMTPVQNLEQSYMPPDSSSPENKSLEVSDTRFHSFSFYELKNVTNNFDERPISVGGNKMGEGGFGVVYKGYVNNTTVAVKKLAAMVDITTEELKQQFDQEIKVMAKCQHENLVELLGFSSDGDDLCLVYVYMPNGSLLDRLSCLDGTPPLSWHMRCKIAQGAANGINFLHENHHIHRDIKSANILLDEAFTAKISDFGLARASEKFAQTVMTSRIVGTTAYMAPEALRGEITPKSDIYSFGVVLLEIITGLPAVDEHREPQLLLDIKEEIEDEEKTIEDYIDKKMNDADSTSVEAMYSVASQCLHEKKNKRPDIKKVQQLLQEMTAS

[25] = Protein binding in cynomolgus monkey plasma at 5 uM incubated for 6 hrs by red equilibrium dialysis based LC-MS/MS analysis; format: ADME, cell-free, Macaca fascicularis; conditions: read-out: PPB (converted)
[26] = Protein binding in mouse plasma at 5 uM incubated for 6 hrs by red equilibrium dialysis based LC-MS/MS analysis; format: ADME, cell-free; conditions: read-out: PPB (converted)
[27] = tested on: Mus musculus; assay: In vivo inhibition of IRAK4 in R848-induced C57BL/6 mouse assessed as IFN alpha levels at 11.1 mg/kg, po administered as nanosuspension at 1 hr prior to R848 challenge and measured after 1 hr by ELISA relative to control; format: functional; design: scale not given: the % may be the effect or the level left; in short: as §1
[28] = Protein binding in dog plasma at 5 uM incubated for 6 hrs by red equilibrium dialysis based LC-MS/MS analysis; format: ADME, cell-free, Canis lupus familiaris; conditions: read-out: PPB (converted)
[29] = Half life in cynomolgus monkey at 1 mg/kg, iv or po; format: ADME, organism-based, Macaca fascicularis; conditions: in vivo
[30] = tested on: Mus musculus; assay: In vivo inhibition of IRAK4 in R848-induced C57BL/6 mouse assessed as IFN alpha levels at 3.7 mg/kg, po administered as nanosuspension at 1 hr prior to R848 challenge and measured after 1 hr by ELISA relative to control; format: functional; design: scale not given: the % may be the effect or the level left; in short: as §1
[31] = Half life in rat at 1 mg/kg, iv or po; format: ADME, organism-based; conditions: in vivo
[32] = tested on: Mus musculus; assay: In vivo inhibition of IRAK4 in R848-induced C57BL/6 mouse assessed as IFN alpha levels at 33.3 mg/kg, po administered as nanosuspension at 1 hr prior to R848 challenge and measured after 1 hr by ELISA relative to control; format: functional; design: scale not given: the % may be the effect or the level left; in short: as §1
[33] = tested on: Mus musculus; assay: In vivo inhibition of IRAK4 in R848-induced C57BL/6 mouse assessed as IL6 level at 100 mg/kg, po administered as nanosuspension at 1 hr prior to R848 challenge and measured after 1 hr by ELISA relative to control; format: functional; design: scale not given: the % may be the effect or the level left
In short: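 C57 black 6 mice were pretreated with vehicle or a compound nanosuspension in 0.5% methyl-cellulose/0.2% tween-80 over a dose range, 1 h before R848 stimulation. Blood was sampled 1 h post-R848, and IL-6 and TNFα levels were compared with vehicle-treated, R848-stimulated mice.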

[34] = Clearance in rat plasma at 1 mg/kg, iv or po; format: ADME, organism-based
[35] = Protein binding in human plasma at 5 uM incubated for 6 hrs by red equilibrium dialysis based LC-MS/MS analysis; format: ADME, cell-free
[36] = biological target: T1, Interleukin-1 receptor-associated kinase 4
[37] = Volume of distribution at steady state in cynomolgus monkey at 1 mg/kg, iv or po; format: ADME, organism-based, Macaca fascicularis; conditions: in vivo, read-out: Vdss

`CC(C)(O)[C@H](F)CN1Cc2cc(NC(=O)c3cnn4cccnc34)c(N3CCOCC3)cc2C1=O` gave an Activity [1] of -12%, a bioavailability [2] of 31% and a Vd [3] of 0.95 L/kg. For the same compound, the half-life [4] was 1.9 h, the bioavailability [5] was 47% and the inhibition [6] was “Dose-dependent effect”. For the same compound, the clearance [7] was 11.3 mL/min/kg, the inhibition [8] was “Dose-dependent effect” and the AUC(0-inf) [9] was 3.1 µM·h. For the same compound, the inhibition [10] was “Active”, the Vd [11] was 2.2 L/kg and the half-life [12] was 4.1 h. For the same compound, the AUC(0-inf) [13] was 2.2 µM·h, the inhibition [14] was “Dose-dependent effect” and the clearance [15] was 29 mL/min/kg. The fraction unbound at 6 h, 5 µM [16] was 0.086, the Papp A→B at 10 µM [17] was 9.1 to 9.2 ×10⁻⁶ cm/s and the bioavailability [18] was 109%. For the same compound, the Vd [19] was 3.7 L/kg, the AUC(0-inf) [20] was 1.2 µM·h and the bioavailability [21] was 34%. For the same compound, the clearance [22] was 15.8 mL/min/kg, the AUC(0-inf) [23] was 3.8 µM·h and the Ki [24] was 1.4 nM. The fraction unbound at 6 h, 5 µM [25] was 0.332, the fraction unbound at 6 h, 5 µM [26] was 0.058 and the Activity [27] was -45%. It also gave a fraction unbound at 6 h, 5 µM [28] of 0.224, a half-life [29] of 5.4 h and an Activity [30] of -24%. For the same compound, the half-life [31] was 1.6 h, the Activity [32] was -53% and the Activity [33] was -64%. The clearance [34] was 9.2 mL/min/kg, the PPB [35] was 72.4% and the IC50 [36] was 190 nM. It also gave a Vd [37] of 3.7 L/kg.
